According to ChEMBL document CHEMBL1147012 (Bioorg Med Chem Lett, 2006):
Activity calls are given as the source filed them. The rule behind the calls is not given here.

Legend:
Tubulin = assay: Inhibition of microtubule polymerization; type: functional, Homo sapiens
How it was run: (§1)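 Microtubule polymerization assay run with a fixed, short incubation time.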

PC-3 = assay: Cytotoxicity against human PC3 cell line; type: functional, cell-based
Tubulin (Homo sapiens) [1] = molecular target: T1, Tubulin (Homo sapiens) (UniProt P68371+Q9H4B7+P0DPH7+P68366+Q13509+Q71U36+P04350+Q3ZCM7+P07437+P68363+Q9BQE3+Q6PEY2+Q13885+Q9BVA1+Q9BUF5); assay: Inhibition of microtubule polymerization up to 150 uM; type: functional; how it was run: as §1
Tubulin (Homo sapiens) [2] = molecular target: T1, Tubulin (Homo sapiens); assay: Inhibition of microtubule polymerization up to 150 uM

SMILES	IC50 (Tubulin) [µM]	Activity (Tubulin (Homo sapiens) [1])	Activity (Tubulin (Homo sapiens) [2])	IC50 (PC-3) [nM]
COc1cc2c(c(OC)c1OC)-c1ccc(=O)c(OC)cc1[C@@H](NCC(C)=O)CC2	68	–	–	93
COc1cc2c(c(OC)c1OC)-c1ccc(OC)c(=O)cc1[C@@H](NCC(C)=O)CC2	–	–	–	7.6
CCN[C@H]1CCc2cc(OC)c(OC)c(OC)c2-c2ccc(OC)c(=O)cc21	–	–	–	17.6
COc1cc2c(c(OC)c1OC)-c1ccc(=O)c(OC)cc1[C@@H](/N=C(/C)S)CC2	–	inactive	–	1750
COc1cc2c(c(OC)c1OC)-c1ccc(OC)c(=O)cc1[C@@H](/N=C(/C)S)CC2	2.2	–	–	97.5
COc1cc2c(c(OC)c1OC)-c1ccc(=O)c(OC)cc1[C@@H](Nc1ccc([N+](=O)[O-])cc1[N+](=O)[O-])CC2	–	–	–	5700
CCN[C@H]1CCc2cc(OC)c(OC)c(OC)c2-c2ccc(=O)c(OC)cc21	–	–	inactive	1720
COc1cc2c(c(OC)c1OC)-c1ccc(=O)c(OC)cc1[C@@H](NC(C)=O)CC2 [ISOCOLCHICINE]	–	–	–	4600

More lines, main results first:

IC50 (Tubulin) [µM]	Activity (Tubulin (Homo sapiens) [1])	Activity (Tubulin (Homo sapiens) [2])	SMILES	IC50 (PC-3) [nM]
59	–	–	COc1cc2c(c(OC)c1OC)-c1ccc(=O)c(OC)cc1[C@@H](NS(=O)(=O)c1ccc([N+](=O)[O-])cc1[N+](=O)[O-])CC2	10200
58	–	–	COc1cc2c(c(OC)c1OC)-c1ccc(=O)c(OC)cc1[C@@H](NS(=O)(=O)c1ccccc1[N+](=O)[O-])CC2	905
4.6	–	–	COc1cc2c(c(OC)c1OC)-c1ccc(OC)c(=O)cc1[C@@H](Nc1ccc([N+](=O)[O-])cc1[N+](=O)[O-])CC2	9
5.6	–	–	COc1cc2c(c(OC)c1OC)-c1ccc(OC)c(=O)cc1[C@@H](NS(=O)(=O)c1ccccc1[N+](=O)[O-])CC2	19.8
9.7	–	–	COc1cc2c(c(OC)c1OC)-c1ccc(OC)c(=O)cc1[C@@H](NS(=O)(=O)c1ccc([N+](=O)[O-])cc1[N+](=O)[O-])CC2	50
